Results: ChEMBL document CHEMBL2046281, “Pre-steady state kinetic analysis of cyclobutyl derivatives of 2'-deoxyadenosine 5'-triphosphate as inhibitors of HIV-1 reverse transcriptase” (Bioorg Med Chem Lett, 2012)
pKd: −log10 of the molar value.

Experiments:
[1] = biological target: Human immunodeficiency virus type 1 reverse transcriptase (Human immunodeficiency virus 1) (UniProt Q72547); assay: Binding affinity to wild type HIV1 reverse transcriptase assessed as compound incorporation in presence of 50 nM primer template and 10 mM MgCl2 by pre-steady state kinetics study
Method in brief: (§1)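 Pre-steady-state single-nucleotide incorporation by HIV-1 RT (wild type or K65R), 250 nM active-site enzyme, elongating a radiolabeled DNA/DNA primer-template (50 nM) that carries the primer binding site and its complementary sequence. Reactions contained 10 mM MgCl2 and varied nucleotide concentrations. kpol and Kd were derived, and incorporation efficiency was reported in s-1 µM-1.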

[2] = biological target: Human immunodeficiency virus type 1 reverse transcriptase (Human immunodeficiency virus 1, UniProt Q72547); assay: Binding affinity to wild type HIV1 reverse transcriptase by pre-steady state kinetics study
Method in brief: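 Pre-steady-state single-nucleotide incorporation by wild-type HIV-1 RT (250 nM active sites) into a radiolabeled DNA/DNA primer-template (50 nM) carrying the primer binding site and its complementary sequence. Reactions contained 10 mM MgCl2 and varied nucleotide concentrations. kpol and Kd were taken from the primer elongation data.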

[3] = tested on: Human immunodeficiency virus type 1 reverse transcriptase (Human immunodeficiency virus 1), Q72547 [K65R]; assay: Inhibition of HIV1 reverse transcriptase K65R mutant assessed as compound incorporation efficiency in presence of 50 nM primer template and 10 mM MgCl2 by pre-steady state kinetics study; method in brief: as §1
[4] = biological target: Human immunodeficiency virus type 1 reverse transcriptase (Human immunodeficiency virus 1, UniProt Q72547, K65R); assay: Binding affinity to HIV1 reverse transcriptase K65R mutant by pre-steady state kinetics study; method in brief: as §1
[5] = tested on: Human immunodeficiency virus type 1 reverse transcriptase (Human immunodeficiency virus 1), Q72547 [K65R]; assay: Binding affinity to HIV1 reverse transcriptase K65R mutant assessed as compound incorporation in presence of 50 nM primer template and 10 mM MgCl2 by pre-steady state kinetics study; method in brief: as §1
[6] = biological target: Human immunodeficiency virus type 1 reverse transcriptase (Human immunodeficiency virus 1) (UniProt Q72547); assay: Inhibition of wild type HIV1 reverse transcriptase assessed as compound incorporation efficiency in presence of 50 nM primer template and 10 mM MgCl2 by pre-steady state kinetics study; method in brief: as §1
[7] = biological target: Human immunodeficiency virus type 1 reverse transcriptase (Human immunodeficiency virus 1) (UniProt Q72547); assay: Discrimination index, ratio of incorporation efficiency of dATP to incorporation efficiency of compound for wild type HIV1 reverse transcriptase
[8] = tested on: Human immunodeficiency virus type 1 reverse transcriptase (Human immunodeficiency virus 1), Q72547 [K65R]; assay: Discrimination index, ratio of incorporation efficiency of dATP to incorporation efficiency of compound for wild type HIV1 reverse transcriptase K65R mutant

SMILES | Ratio [7] | K [1] [s⁻¹] | pKd [2] | Activity [3] [s⁻¹ µM⁻¹] | pKd [4] | K [5] [s⁻¹] | Activity [6] [s⁻¹ µM⁻¹] | Ratio [8]
Nc1ncnc2c1ncn2[C@H]1C[C@@H](OCP(=O)(O)OP(=O)(O)OP(=O)(O)O)C1 | 13 | 1.3 | 5.19 | 0.015 | 5.33 | 0.07 | 0.21 | 41
C[C@H](Cn1cnc2c(N)ncnc21)OCP(=O)(O)OP(=O)(O)OP(=O)(O)O | 56 | 0.79 | 4.78 | 0.005 | 4.54 | 0.15 | 0.048 | 122
NC1=Nc2ncnc3c2c(cn3[C@H]2C[C@@H](COP(=O)(O)OP(=O)(O)OP(=O)(O)O)C2)C=C1 | 386 | 0.16 | 4.65 | – | – | – | 0.007 | –
Nc1ncnc2c1ncn2[C@H]1C[C@H](O)[C@@H](COP(=O)(O)OP(=O)(O)OP(=O)(O)O)O1 | – | 12.3 | 5.34 | 0.61 | 5.18 | 4 | 2.7 | –

Continued, in another order:

Ratio [7] | SMILES | K [1] [s⁻¹] | pKd [2] | Activity [3] [s⁻¹ µM⁻¹] | pKd [4] | K [5] [s⁻¹] | Activity [6] [s⁻¹ µM⁻¹] | Ratio [8]
245 | Nc1ncnc2c1ncn2[C@H]1C[C@@H](COP(=O)(O)OP(=O)(O)OP(=O)(O)O)C1 | 0.23 | 4.69 | – | – | – | 0.011 | –
519 | Nc1ncnc2c1ncn2[C@@H]1C[C@H](COP(=O)(O)OP(=O)(O)OP(=O)(O)O)[C@H]1F | 0.13 | 4.59 | – | – | – | 0.0052 | –
